Publication PMC11253529 (iScience, 2024)
Where two headings read alike, the source gives them in different places.

Columns and labels:
intracellular Ca^2+ = test: Intracellular Ca2+ induction assay; assay type: cell-based, human; conditions: 2.5 μg/mL; Fluo-8 pre-treated HEK293T cells; fluorescence imaging; n = 3
How it was run: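 HEK293T cells (2 × 10^4/well, poly-D-lysine plates) were cultured 24 h at 37°C, then loaded with 4 μM Fluo-8-AM in HBSS for 1 h at 37°C and switched to HBSS. After peptide addition, confocal high-content images were taken every second for 20 s. Cells above a fluorescence threshold set from pre-treatment cells were counted against untreated cells. The positive control was 5 μM ionomycin.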

M. smegmatis ATCC607 = conditions: MHII medium; previously determined values; ref Krämer et al.[35]; cited from earlier work
C. albicans FH2173 = conditions: MHII medium; previously determined values; ref Krämer et al.[35]; cited from earlier work
A. flavus ATCC9170 = conditions: MHII medium; previously determined values; ref Krämer et al.[35]; cited from earlier work
[1] = system: S. aureus (MRSA) ATCC33592; conditions: MHII medium; previously determined values; ref Krämer et al.[35]; cited from earlier work
E. coli ATCC35218 = conditions: previously determined values, ref Krämer et al.[35], cited from earlier work
P. aeruginosa ATCC27853 = conditions: MHII medium, previously determined values, ref Krämer et al.[35], cited from earlier work
pea aphids = conditions: feeding assay; cited from earlier work

Substance	Induction of intracellular Ca^2+ levels (intracellular Ca^2+)	MIC, M. smegmatis ATCC607 (M. smegmatis ATCC607) [µM]	MIC, C. albicans FH2173 (C. albicans FH2173) [µM]	MIC, A. flavus ATCC9170 (A. flavus ATCC9170) [µM]	MIC, S. aureus (MRSA) ATCC33592 [1] [µM]	MIC, E. coli ATCC35218, MHC medium (in brackets) (E. coli ATCC35218)	MIC, E. coli ATCC35218, MHII medium (E. coli ATCC35218)	MIC, P. aeruginosa ATCC27853 (P. aeruginosa ATCC27853) [µM]	Insecticidal activity in aphid feeding assays (pea aphids)	MIC, P. aeruginosa ATCC27853 (P. aeruginosa ATCC27853; listed as checacin 1)
FFGAIAKLAMK [Checacin 1^1−11]	the only exceptions	>50	>50	>50	>50	>50 (>50) μM	>50 (>50) μM	>50	–	–
FFGAIAKLAMKFLPAIYKQIQ [Checacin 1^1−21]	–	>50	>50	>50	12.5	>50 (>50) μM	>50 (>50) μM	>50	–	–
FFGAIAKLAMKFLPAIYKQIQKKRK-Amidation [Checacin 1]	–	25	6.25	50	1.56	1.6 µM	–	12.5	insecticidal activity in aphid feeding assays, but only after 72 h	inhibited to various degrees
FLPAIYKQIQKKRK-Amidation [Checacin 1^12−25]	the only exceptions	>50	>50	>50	>50	>50 (>50) μM	>50 (>50) μM	>50	–	–
